Results published in ChEMBL document CHEMBL3351600, “Sulfur, selenium and tellurium pseudopeptides: synthesis and biological evaluation” (Bioorg Med Chem, 2014).
The source made the active and inactive calls. No cut-off for these calls is given here.

Tests used:
PtK2 [1] = assay: Induction of morphological changes in Potorous tridactylus PtK2 cells assessed as lysis of ER and disappearance of actin stress fiber after 24 hrs by immunofluorescence microscopy; type: functional, cell-based
Method in brief: (§1)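 PtK2 cells were grown on coverslips and treated at semi-confluence for 24 h. Fixation was either 3.7% paraformaldehyde followed by 0.1% Triton X-100 for 5 min, or ice-cold methanol/acetone (50:50) for 10 min. ER was stained with anti-GRP94 and tubulin with anti-α-tubulin (primary and Alexa 488 secondary antibodies, 45 min each). Actin was stained with phalloidin-Alexa 594 for 45 min and nuclei with DAPI. Imaging was by fluorescence microscopy.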

Aspergillus niger = assay: Antimicrobial activity against Aspergillus niger assessed as inhibition at 20 ug/6 mm disk after 1 to 2 days by agar diffusion assay; type: functional
Method in brief: (§2)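 Standard agar diffusion: 6-mm paper disks loaded with 20 µg of compound were placed on inoculated plates. Inhibition-zone diameter (mm) was read after 1 and 2 days of growth.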

MCF7 [2] = assay: Cytotoxicity against human MCF7 cells assessed as cell viability after 24 hrs incubation by MTT assay; type: functional, cell-based; conditions: MCF7, 24 h
Method in brief: (§3)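 Cell lines came from DSMZ; primary human fibroblasts served as non-cancer controls. Cells were grown in medium with 10% FCS, seeded at 50,000 cells/ml, and grown 2 days at 37 °C, 10% CO2. Serial dilutions were then added for 24 h. MTT (final 0.5 mg/ml) was added for 2 h. Formazan was pelleted, PBS-washed, dissolved in isopropanol/0.4% HCl and read at 590 nm. Two parallel experiments were run. IC50 was taken as the concentration giving 50% of untreated-control absorbance.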

Escherichia coli = assay: Antimicrobial activity against Escherichia coli tolC assessed as inhibition at 20 ug/6 mm disk after 1 to 2 days by agar diffusion assay; type: functional; method in brief: as §2
Pseudomonas aeruginosa = assay: Antimicrobial activity against Pseudomonas aeruginosa assessed as inhibition at 20 ug/6 mm disk after 1 to 2 days by agar diffusion assay; type: functional; method in brief: as §2
MCF7 [3] = assay: Cell cycle arrest in human MCF7 cells assessed as accumulation at G0/G1 phase after 30 mins by propidium iodide staining-based flow cytometric analysis; type: functional
Method in brief: (§4)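 MCF-7 cells (10^6) were treated with compounds for 24 h alongside a methanol vehicle control. They were fixed in cold 70% methanol at 4 °C for one day, washed in PBS and permeabilised with 0.1% saponin in PBS. They were then stained with propidium iodide plus RNase (1 mg/ml) for 30 min, and DNA-content distribution was read by FACScan flow cytometry.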

[4] = Lipophilicity, log K of the compound by HPLC analysis
Candida albicans = assay: Antimicrobial activity against Candida albicans assessed as inhibition at 20 ug/6 mm disk after 1 to 2 days by agar diffusion assay; type: functional; method in brief: as §2
Staphylococcus aureus = assay: Antimicrobial activity against Staphylococcus aureus assessed as inhibition at 20 ug/6 mm disk after 1 to 2 days by agar diffusion assay; type: functional; method in brief: as §2
MCF7 [5] = assay: Cell cycle arrest in human MCF7 cells assessed as accumulation at S phase […] by propidium iodide staining-based flow cytometric analysis; type: functional
A-431 [6] = assay: Cytotoxicity against human A431 cells assessed as cell viability after 24 hrs incubation by MTT assay; type: functional, cell-based; conditions: A-431, 24 h; method in brief: as §3
MCF7 [7] = assay: Cell cycle arrest in human MCF7 cells assessed as accumulation at G2/M phase after 30 mins by propidium iodide staining-based flow cytometric analysis; type: functional; method in brief: as §4
Micrococcus luteus = assay: Antimicrobial activity against Micrococcus luteus assessed as inhibition at 20 ug/6 mm disk after 1 to 2 days by agar diffusion assay; type: functional; method in brief: as §2
A-431 [8] = assay: Reduction in ROS in human A431 cells assessed as decrease in hydrogen peroxide level at 0.1 to 10 ng/ml after 1 hr by DCHFA assay; type: functional, cell-based
Method in brief: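 A-431 cells were seeded at 10^5 per well and exposed to a range of compound concentrations for 1 h. They were then loaded with DCHFA probe for 30 min in the dark. Fluorescence was read immediately at ex/em 485/528 nm and expressed as arbitrary units per 10^5 cells.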

Saccharomyces cerevisiae = assay: Antimicrobial activity against Saccharomyces cerevisiae assessed as inhibition at 20 ug/6 mm disk after 1 to 2 days by agar diffusion assay; type: functional; method in brief: as §2
Mycolicibacterium phlei = assay: Antimicrobial activity against Mycobacterium phlei assessed as inhibition at 20 ug/6 mm disk after 1 to 2 days by agar diffusion assay; type: functional; method in brief: as §2
PtK2 [9] = assay: Induction of morphological changes in Potorous tridactylus PtK2 cells assessed as loss of typical shape after 24 hrs by immunofluorescence microscopy; type: functional, cell-based; method in brief: as §1
[10] = Cytotoxicity against human fibroblasts assessed as cell viability after 24 hrs incubation by MTT assay; type: cell-based; conditions: Fibroblast; method in brief: as §3
[11] = Octanol-water partition coefficient, log P of the compound by HPLC analysis; type: physicochemical
Method in brief: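 Lipophilicity was measured by reversed-phase HPLC on a Nucleosil C18 column with isocratic water/methanol (3:1) at 0.5 ml/min and UV detection at 230 and 245 nm. Dead time was set with thiourea (t0 0.728 min). Retention factor was k = (tR − t0)/t0, and log P came from a calibration against at least six reference compounds.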

Klebsiella pneumoniae = assay: Antimicrobial activity against Klebsiella pneumoniae assessed as inhibition at 20 ug/6 mm disk after 1 to 2 days by agar diffusion assay; type: functional; method in brief: as §2
A-431 [12] = assay: Reduction in ROS in human A431 cells assessed as decrease in hydrogen peroxide level at 1 to 100 ng/ml after 1 hr by DCHFA assay; type: functional, cell-based
Method in brief: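 A-431 cells (10^5 per well) were treated with a range of compound concentrations for 1 h. They were then loaded with DCHFA probe for 30 min in the dark. Fluorescence (ex 485/em 528 nm) was read immediately and expressed as arbitrary units per 10^5 cells.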

| SMILES | diameter of the inhibition zone (DIZ) (Aspergillus niger) [mm] | IC50 (MCF7 [2]) [µM] | diameter of the inhibition zone (DIZ) (Escherichia coli) [mm] | diameter of the inhibition zone (DIZ) (Pseudomonas aeruginosa) [mm] | Retention_time [min] | log K [4] | diameter of the inhibition zone (DIZ) (Candida albicans) [mm] | diameter of the inhibition zone (DIZ) (Staphylococcus aureus) [mm] | IC50 (A-431 [6]) [µM] | diameter of the inhibition zone (DIZ) (Micrococcus luteus) [mm] | diameter of the inhibition zone (DIZ) (Saccharomyces cerevisiae) [mm] | diameter of the inhibition zone (DIZ) (Mycolicibacterium phlei) [mm] | IC50 [10] [µM] | logP [11] | diameter of the inhibition zone (DIZ) (Klebsiella pneumoniae) [mm] | Activity (A-431 [12]) | other results |
| --- | --- | --- | --- | --- | --- | --- | --- | --- | --- | --- | --- | --- | --- | --- | --- | --- | --- |
| CC(C)(C)OC(=O)NCC(=O)OCC(=O)NCCC[Te]c1ccccc1 | 0 | 0.3 | 12 | 0 | 2.247 | 0.32 | 0 | 16 | 10 | 7 | 0 | 14 | 19 | 3.83 | 15 |  | Activity (PtK2 [1]): Active; Activity (MCF7 [3]): 91.61%; Activity (MCF7 [5]): 4.61%; Activity (MCF7 [7]): 3.78%; Activity (A-431 [8]): Dose-dependent effect; Activity (PtK2 [9]): Active |
| COc1ccc(N(CC(=O)NCCCSc2ccccc2)C(=O)C#Cc2ccccc2)cc1 | 0 | ≥ 100 | 0 | 0 | 1.698 | 0.12 | 0 | 0 | ≥ 100 | 0 | 0 | 0 | ≥ 100 | 3.4 | 0 | inactive |  |
| COc1ccc(N(CC(=O)NCCC[Se]c2ccccc2)C(=O)c2ccccc2)cc1 | 18 | ≥ 100 | 0 | 0 | 1.412 | -0.03 | 0 | 0 | ≥ 100 | 0 | 0 | 0 | ≥ 100 | 3.1 | 0 | inactive |  |
